Source: ChEMBL document CHEMBL5620437, “Discovery of Conformationally Constrained ALK2 Inhibitors” (J Med Chem, 2024)
Active and inactive are the calls of the source. No cut-off for these calls is given here.

Columns and labels:
[1] = Metabolic stability in CD-1 mouse liver microsome at 1 uM in presence of NADPH-regeneration system incubated for 60 mins by LC/MS analysis; assay type: ADME; conditions: liver microsomes, read-out: Stability
How it was run: (§1)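 Compound 1 μM final (0.1% DMSO) in 0.1 M potassium phosphate pH 7.4 with male CD-1 mouse or pooled human liver microsomes at 0.5 mg/mL protein plus NADPH-regeneration mix. Sampled at 0 and 60 min at 37 °C, in duplicate. Parent remaining by LC/MS peak area.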

[2] = Metabolic stability in human liver microsome at 1 uM in presence of NADPH-regeneration system incubated for 60 mins by LC/MS analysis; assay type: ADME; conditions: liver microsomes, read-out: Stability; how it was run: as §1
[3] = Apparent permeability across apical to basolateral side in human Caco-2 cells incubated for 2 hrs by LC/MS analysis; assay type: ADME, cell-based
How it was run: (§2)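 Caco-2 (C2BBE1) cells seeded 40,000/well on 1.0 μm PET inserts, grown 21–22 days; HBSS with 10 mM HEPES, 15 mM glucose, pH 7.4. Compound 5 μM in donor (0.1% DMSO), receiver with 1% BSA; 2 h at 37 °C shaking. Metoprolol, atenolol, Lucifer yellow, digoxin controls. LC/MS peak areas; two technical replicates; efflux ratio = Papp B-A / Papp A-B.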

[4] = Apparent permeability across basolateral to apical side in human Caco-2 cells incubated for 2 hrs by LC/MS analysis; assay type: ADME, cell-based; how it was run: as §2
[5] = target: T1, Activin receptor type-1 (Homo sapiens, UniProt Q04771); experiment: Inhibition of ALK2 in human HEK293 cells using NanoGlo as substrate incubated for 2 hrs by NanoBRET assay; assay type: cell-based
T1 sequence (Q04771 whole entry): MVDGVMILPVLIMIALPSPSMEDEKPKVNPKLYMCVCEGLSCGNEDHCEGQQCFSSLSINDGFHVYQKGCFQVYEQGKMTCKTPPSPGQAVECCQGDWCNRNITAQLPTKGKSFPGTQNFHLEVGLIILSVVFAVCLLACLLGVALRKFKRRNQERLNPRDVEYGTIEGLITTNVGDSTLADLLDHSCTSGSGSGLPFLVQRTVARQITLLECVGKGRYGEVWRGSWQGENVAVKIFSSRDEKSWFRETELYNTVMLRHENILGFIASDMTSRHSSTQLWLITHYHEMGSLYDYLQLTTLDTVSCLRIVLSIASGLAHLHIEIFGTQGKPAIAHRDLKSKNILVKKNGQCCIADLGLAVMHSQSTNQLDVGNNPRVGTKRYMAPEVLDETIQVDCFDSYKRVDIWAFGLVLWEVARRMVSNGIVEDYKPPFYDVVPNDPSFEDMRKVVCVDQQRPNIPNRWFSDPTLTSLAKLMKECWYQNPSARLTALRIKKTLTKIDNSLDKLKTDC

[6] = target: T1, Activin receptor type-1; experiment: Inhibition of N-terminal GST-his6 tagged human recombinant ALK2 (145 to 509 residues) expressed in Sf9 insect cells in presence of ATP by radiometric kinase assay
[7] = Drug concentration in NOD-SCID mouse plasma at 25 mg/kg, po measured at 0.5 hrs by LC-MS/MS analysis; assay type: ADME, organism-based
How it was run: (§3)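 Male NOD-SCID mice given 25 mg/kg orally in 5% DMSO, 47.5% PEG, 47.5% deionized water with 10% Tween80. Plasma drug levels measured at 0.5, 1, 2, 6 and 24 h; demethylated metabolites also quantified.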

[8] = Drug concentration in NOD-SCID mouse plasma at 25 mg/kg, po measured at 1 hrs by LC-MS/MS analysis; assay type: ADME, organism-based; how it was run: as §3
[9] = Drug concentration in NOD-SCID mouse plasma at 25 mg/kg, po measured at 2 hrs by LC-MS/MS analysis; assay type: ADME, organism-based; how it was run: as §3
[10] = Drug concentration in NOD-SCID mouse plasma at 25 mg/kg, po measured at 6 hrs by LC-MS/MS analysis; assay type: ADME, organism-based; how it was run: as §3
[11] = Drug concentration in NOD-SCID mouse plasma at 25 mg/kg, po measured at 24 hrs by LC-MS/MS analysis; assay type: ADME, organism-based; how it was run: as §3
[12] = Drug concentration in NOD-SCID mouse plasma at 10 mg/kg, po measured at 2 hrs by LC-MS/MS analysis; assay type: ADME, organism-based
How it was run: (§4)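 Male NOD-SCID mice dosed orally at 10 mg/kg. Plasma and brain concentrations of parent and demethylated metabolites measured at 2 and 4 h. Kp = Cbrain/Cplasma at 4 h.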

[13] = Drug concentration in NOD-SCID mouse brain at 10 mg/kg, po measured at 2 hrs by LC-MS/MS analysis; assay type: ADME, organism-based; conditions: read-out: Ct; how it was run: as §4
[14] = Drug concentration in NOD-SCID mouse plasma at 10 mg/kg, po measured at 4 hrs by LC-MS/MS analysis; assay type: ADME, organism-based; how it was run: as §4
[15] = Drug concentration in NOD-SCID mouse brain at 10 mg/kg, po measured at 4 hrs by LC-MS/MS analysis; assay type: ADME, organism-based; conditions: read-out: Ct; how it was run: as §4
[16] = Ratio of drug concentration in brain to plasma in NOD-SCID mouse brain at 10 mg/kg, po measured at 4 hrs by LC-MS/MS analysis; assay type: ADME, organism-based; conditions: read-out: BPR; how it was run: as §4
[17] = Dissociation constant, pKa of compound; assay type: physicochemical
[18] = target: Epithelial discoidin domain-containing receptor 1 (Homo sapiens) (UniProt Q08345); experiment: Inhibition of human recombinant DDR1 (492 to end residues) using KKKSPGEYVNIEF as substrate incubated for 40 mins by scintillation based radiometric LeadHunter assay
Sequence of Epithelial discoidin domain-containing receptor 1 (Homo sapiens) (Q08345 whole entry, the tested form may be a part): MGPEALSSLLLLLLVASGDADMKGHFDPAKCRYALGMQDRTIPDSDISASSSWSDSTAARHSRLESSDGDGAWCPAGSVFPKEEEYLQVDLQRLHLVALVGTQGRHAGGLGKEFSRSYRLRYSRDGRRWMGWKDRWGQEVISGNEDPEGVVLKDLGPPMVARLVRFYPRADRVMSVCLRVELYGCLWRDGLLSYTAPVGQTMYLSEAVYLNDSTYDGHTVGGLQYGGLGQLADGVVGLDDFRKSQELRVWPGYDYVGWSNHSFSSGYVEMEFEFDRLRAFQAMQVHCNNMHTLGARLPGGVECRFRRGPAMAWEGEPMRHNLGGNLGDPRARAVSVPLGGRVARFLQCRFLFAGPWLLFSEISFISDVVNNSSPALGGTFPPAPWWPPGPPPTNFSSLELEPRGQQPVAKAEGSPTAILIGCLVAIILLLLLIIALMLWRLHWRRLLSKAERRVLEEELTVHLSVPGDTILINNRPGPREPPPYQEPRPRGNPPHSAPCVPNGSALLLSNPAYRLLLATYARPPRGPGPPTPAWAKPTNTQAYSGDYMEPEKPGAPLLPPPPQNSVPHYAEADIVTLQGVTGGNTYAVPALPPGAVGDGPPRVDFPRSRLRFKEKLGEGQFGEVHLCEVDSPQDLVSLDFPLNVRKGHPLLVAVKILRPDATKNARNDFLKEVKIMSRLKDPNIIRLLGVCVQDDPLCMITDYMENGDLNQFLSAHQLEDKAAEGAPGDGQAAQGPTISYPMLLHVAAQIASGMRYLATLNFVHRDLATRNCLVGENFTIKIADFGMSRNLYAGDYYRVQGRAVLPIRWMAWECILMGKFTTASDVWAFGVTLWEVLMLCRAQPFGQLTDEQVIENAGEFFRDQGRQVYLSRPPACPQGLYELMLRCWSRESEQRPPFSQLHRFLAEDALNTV

[19] = target: Receptor-interacting serine/threonine-protein kinase 2 (Homo sapiens) (UniProt O43353); experiment: Inhibition of human recombinant RIPK2 (1 to 299 residues) incubated for 120 mins in presence of ATP by scintillation based radiometric LeadHunter assay
Sequence of Receptor-interacting serine/threonine-protein kinase 2 (Homo sapiens) (O43353 whole entry, the tested form may be a part): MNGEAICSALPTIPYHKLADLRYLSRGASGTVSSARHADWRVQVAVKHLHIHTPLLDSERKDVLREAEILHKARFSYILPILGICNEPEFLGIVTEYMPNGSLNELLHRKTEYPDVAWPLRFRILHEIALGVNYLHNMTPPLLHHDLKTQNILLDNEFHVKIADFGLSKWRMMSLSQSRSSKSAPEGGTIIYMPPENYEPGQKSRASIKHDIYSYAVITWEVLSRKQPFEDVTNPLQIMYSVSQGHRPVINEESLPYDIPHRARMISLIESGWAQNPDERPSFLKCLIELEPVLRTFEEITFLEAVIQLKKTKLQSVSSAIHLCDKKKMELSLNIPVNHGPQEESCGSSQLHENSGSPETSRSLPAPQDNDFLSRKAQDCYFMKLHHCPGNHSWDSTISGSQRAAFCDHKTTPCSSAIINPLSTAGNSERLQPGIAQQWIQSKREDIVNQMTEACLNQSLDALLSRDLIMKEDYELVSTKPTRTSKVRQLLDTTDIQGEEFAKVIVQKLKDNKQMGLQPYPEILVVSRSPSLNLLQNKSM

[20] = target: Protein-tyrosine kinase 6 (Homo sapiens) (UniProt Q13882); experiment: Inhibition of full length human recombinant BRK using poly Glu as substrate incubated for 40 mins by scintillation based radiometric LeadHunter assay
Sequence of Protein-tyrosine kinase 6 (Homo sapiens) (Q13882 whole entry, looked up): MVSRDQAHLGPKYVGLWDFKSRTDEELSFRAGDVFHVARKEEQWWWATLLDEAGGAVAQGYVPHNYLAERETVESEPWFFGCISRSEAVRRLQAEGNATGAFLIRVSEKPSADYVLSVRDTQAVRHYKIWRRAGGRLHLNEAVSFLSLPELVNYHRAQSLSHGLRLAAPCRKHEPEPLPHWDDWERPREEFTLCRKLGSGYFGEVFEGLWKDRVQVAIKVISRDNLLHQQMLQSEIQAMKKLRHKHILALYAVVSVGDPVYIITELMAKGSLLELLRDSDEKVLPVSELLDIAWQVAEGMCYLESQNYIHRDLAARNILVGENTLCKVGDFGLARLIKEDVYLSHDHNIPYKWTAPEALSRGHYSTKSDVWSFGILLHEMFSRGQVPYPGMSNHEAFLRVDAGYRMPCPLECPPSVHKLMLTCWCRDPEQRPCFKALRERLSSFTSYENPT

[21] = test system: Epidermal growth factor receptor (Homo sapiens), P00533 [L858R]; experiment: Inhibition of human EGFR L858R mutant (696 to end residues) using poly Glu as substrate incubated for 40 mins by scintillation based radiometric LeadHunter assay
Sequence of Epidermal growth factor receptor (Homo sapiens), P00533 [L858R] (P00533 whole entry L858R): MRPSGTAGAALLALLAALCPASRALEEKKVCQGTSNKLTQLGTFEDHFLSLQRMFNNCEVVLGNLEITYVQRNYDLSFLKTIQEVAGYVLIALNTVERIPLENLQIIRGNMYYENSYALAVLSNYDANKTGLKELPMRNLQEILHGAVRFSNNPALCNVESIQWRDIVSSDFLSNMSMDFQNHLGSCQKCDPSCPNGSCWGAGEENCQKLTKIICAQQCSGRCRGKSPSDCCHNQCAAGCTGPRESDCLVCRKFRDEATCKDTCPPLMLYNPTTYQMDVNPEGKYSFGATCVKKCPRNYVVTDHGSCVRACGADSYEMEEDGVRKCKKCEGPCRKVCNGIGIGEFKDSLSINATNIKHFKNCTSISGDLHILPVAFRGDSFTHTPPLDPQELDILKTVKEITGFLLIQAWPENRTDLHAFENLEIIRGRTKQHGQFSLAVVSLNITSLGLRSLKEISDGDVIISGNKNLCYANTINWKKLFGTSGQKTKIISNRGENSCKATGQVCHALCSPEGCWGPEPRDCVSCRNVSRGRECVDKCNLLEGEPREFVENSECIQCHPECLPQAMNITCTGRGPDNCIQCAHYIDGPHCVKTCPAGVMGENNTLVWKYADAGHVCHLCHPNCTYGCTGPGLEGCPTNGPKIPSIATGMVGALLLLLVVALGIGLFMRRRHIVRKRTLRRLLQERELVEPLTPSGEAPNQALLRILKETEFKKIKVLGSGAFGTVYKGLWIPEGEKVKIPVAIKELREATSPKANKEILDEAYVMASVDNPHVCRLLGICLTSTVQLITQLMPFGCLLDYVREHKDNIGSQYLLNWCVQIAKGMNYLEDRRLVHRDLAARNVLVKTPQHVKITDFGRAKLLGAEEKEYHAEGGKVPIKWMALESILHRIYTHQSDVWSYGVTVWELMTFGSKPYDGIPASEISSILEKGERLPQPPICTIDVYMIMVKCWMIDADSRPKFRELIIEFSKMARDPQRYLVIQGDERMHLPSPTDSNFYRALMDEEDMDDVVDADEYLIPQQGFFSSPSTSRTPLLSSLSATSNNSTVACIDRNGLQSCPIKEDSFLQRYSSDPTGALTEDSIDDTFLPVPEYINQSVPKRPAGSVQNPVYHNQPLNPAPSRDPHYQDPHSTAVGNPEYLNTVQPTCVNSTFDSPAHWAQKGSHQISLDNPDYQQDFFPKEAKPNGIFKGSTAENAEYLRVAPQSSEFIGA

[22] = test system: Epidermal growth factor receptor (Homo sapiens), P00533 [L861Q]; experiment: Inhibition of human EGFR L861Q mutant (696 to end residues) using poly Glu as substrate incubated for 40 mins by scintillation based radiometric LeadHunter assay
[23] = target: TRAF2 and NCK-interacting protein kinase (Homo sapiens) (UniProt Q9UKE5); experiment: Inhibition of human recombinant TNIK (1 to 367 residues) using RLGRDKYKTLRQI as substrate incubated for 40 mins by scintillation based radiometric LeadHunter assay
Sequence of TRAF2 and NCK-interacting protein kinase (Homo sapiens) (Q9UKE5 whole entry, looked up, the tested form may be a part): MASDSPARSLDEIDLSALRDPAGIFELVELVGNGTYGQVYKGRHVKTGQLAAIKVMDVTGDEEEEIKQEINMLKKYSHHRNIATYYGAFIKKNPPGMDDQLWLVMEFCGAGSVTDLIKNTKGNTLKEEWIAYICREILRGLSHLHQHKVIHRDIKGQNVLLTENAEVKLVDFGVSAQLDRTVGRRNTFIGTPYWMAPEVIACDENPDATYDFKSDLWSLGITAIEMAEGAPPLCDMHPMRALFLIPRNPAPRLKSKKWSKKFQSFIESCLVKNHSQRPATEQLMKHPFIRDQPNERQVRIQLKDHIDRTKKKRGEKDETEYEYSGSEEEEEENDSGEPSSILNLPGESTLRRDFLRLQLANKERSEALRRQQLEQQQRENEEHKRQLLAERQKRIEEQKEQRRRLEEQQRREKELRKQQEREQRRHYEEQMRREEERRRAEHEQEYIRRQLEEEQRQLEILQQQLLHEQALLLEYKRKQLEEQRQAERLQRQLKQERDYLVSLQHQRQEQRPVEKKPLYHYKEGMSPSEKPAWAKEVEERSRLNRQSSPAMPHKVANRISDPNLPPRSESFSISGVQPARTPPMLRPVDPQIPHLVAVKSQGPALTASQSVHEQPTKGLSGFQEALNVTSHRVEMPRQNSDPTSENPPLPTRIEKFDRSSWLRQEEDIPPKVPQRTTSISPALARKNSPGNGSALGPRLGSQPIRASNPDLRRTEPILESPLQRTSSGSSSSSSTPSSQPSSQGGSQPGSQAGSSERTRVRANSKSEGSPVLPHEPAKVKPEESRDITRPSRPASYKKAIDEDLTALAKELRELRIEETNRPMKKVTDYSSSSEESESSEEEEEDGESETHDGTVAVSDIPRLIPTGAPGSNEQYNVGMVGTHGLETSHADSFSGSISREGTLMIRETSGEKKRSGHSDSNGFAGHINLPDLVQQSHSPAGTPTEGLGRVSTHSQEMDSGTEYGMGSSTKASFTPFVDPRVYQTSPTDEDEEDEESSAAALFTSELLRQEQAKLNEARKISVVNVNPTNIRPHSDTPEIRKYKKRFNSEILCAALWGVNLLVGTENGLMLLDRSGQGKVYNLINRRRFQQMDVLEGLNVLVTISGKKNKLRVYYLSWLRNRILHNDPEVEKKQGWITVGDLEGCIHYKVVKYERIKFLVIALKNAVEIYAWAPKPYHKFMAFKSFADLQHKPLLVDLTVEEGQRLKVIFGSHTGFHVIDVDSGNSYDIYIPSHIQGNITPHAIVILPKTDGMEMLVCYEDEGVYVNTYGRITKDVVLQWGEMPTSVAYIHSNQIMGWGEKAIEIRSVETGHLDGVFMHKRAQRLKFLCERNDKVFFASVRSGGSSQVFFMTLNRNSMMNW

[24] = target: Tyrosine-protein kinase Lyn (Homo sapiens) (UniProt P07948); experiment: Inhibition of full length human recombinant LYN (1 to 367 residues) using poly Glu as substrate incubated for 40 mins by scintillation based radiometric LeadHunter assay
Sequence of Tyrosine-protein kinase Lyn (Homo sapiens) (P07948 2-512 limits assumed): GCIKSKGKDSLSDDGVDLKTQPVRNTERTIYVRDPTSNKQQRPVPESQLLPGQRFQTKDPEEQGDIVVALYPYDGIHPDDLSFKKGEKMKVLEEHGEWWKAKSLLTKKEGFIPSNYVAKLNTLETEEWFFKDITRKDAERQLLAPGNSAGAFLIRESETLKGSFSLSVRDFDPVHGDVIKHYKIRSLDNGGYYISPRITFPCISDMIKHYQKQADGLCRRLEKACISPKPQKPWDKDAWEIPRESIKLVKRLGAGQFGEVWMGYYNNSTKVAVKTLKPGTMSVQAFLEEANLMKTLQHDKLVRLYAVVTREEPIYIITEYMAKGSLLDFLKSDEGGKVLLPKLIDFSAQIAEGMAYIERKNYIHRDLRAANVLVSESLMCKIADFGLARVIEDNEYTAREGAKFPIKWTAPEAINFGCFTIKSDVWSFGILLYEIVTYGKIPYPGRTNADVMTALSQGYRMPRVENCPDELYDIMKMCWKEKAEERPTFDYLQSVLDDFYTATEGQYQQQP

[25] = target: Epithelial discoidin domain-containing receptor 1 (Homo sapiens) (UniProt Q08345); experiment: Inhibition of human recombinant DDR1 (492 to end residues) using KKKSPGEYVNIEF as substrate at 1 uM incubated for 40 mins by scintillation based radiometric LeadHunter assay relative to control
[26] = target: TRAF2 and NCK-interacting protein kinase (Homo sapiens) (UniProt Q9UKE5); experiment: Inhibition of human recombinant TNIK (1 to 367 residues) using RLGRDKYKTLRQI as substrate at 1 uM incubated for 40 mins by scintillation based radiometric LeadHunter assay relative to control

Compound | remaining at 1 h, 1 µM [1] | remaining at 1 h, 1 µM [2] | Papp A→B at 2 h [3] | Papp B→A at 2 h [4] | IC50 [5] | IC50 [6] | concentration at 0.5 h [7] | concentration at 1 h [8] | concentration at 2 h [9] | concentration at 6 h [10] | concentration at 24 h [11] | concentration at 2 h [12] | concentration at 2 h [13] | concentration at 4 h [14] | concentration at 4 h [15] | Kp at 4 h [16] | pKa [17] | further results
COc1cc(-c2cncc3c2CN(C)Cc2cc(N4CCN(C)CC4)ccc2-3)cc(OC)c1OC | 65% | 58.3% | 1.5 ×10⁻⁶ cm/s | 2.5 ×10⁻⁶ cm/s | 18 nM | 7 nM | 134 nM | 254 nM | 277 nM | 300 nM | 17 nM | 75 nM | 4130 nM | 43 nM | 3250 nM | 75.6 | 8.12 | –
COc1cc(-c2cncc3c2COCc2cc(N4CCNCC4)ccc2-3)cc(OC)c1OC | 75.7% | 62.3% | 4.2 ×10⁻⁶ cm/s | 9.4 ×10⁻⁶ cm/s | 5 nM | 2 nM | – | – | – | – | – | – | – | – | – | – | – | –
COc1cc(-c2cncc3c2CCOc2cc(N4CCN(C)CC4)ccc2-3)cc(OC)c1OC | 10.3% | 21.2% | 13.9 ×10⁻⁶ cm/s | 11.5 ×10⁻⁶ cm/s | 15 nM | 2 nM | 3650 nM | 5050 nM | 3530 nM | 2230 nM | – | 980 nM | 2410 nM | 393 nM | 1470 nM | 3.7 | 8.54 | –
COc1cc(-c2cncc3c2CCOc2cc(N4CCNCC4)ccc2-3)cc(OC)c1OC | 70.9% | 66.5% | 5.3 ×10⁻⁶ cm/s | 11.6 ×10⁻⁶ cm/s | 6 nM | 2 nM | 729 nM | 1070 nM | 1120 nM | 1890 nM | 63 nM | – | – | – | – | – | – | –
COc1cc(-c2cncc3c2COc2cc(N4CCN(C)CC4)ccc2-3)cc(OC)c1OC | 0.9% | 34.8% | 8.3 ×10⁻⁶ cm/s | 9 ×10⁻⁶ cm/s | 45 nM | 13 nM | – | – | – | – | – | – | – | – | – | – | – | –

The next lines start with results.

remaining at 1 h, 1 µM [1] | remaining at 1 h, 1 µM [2] | Papp A→B at 2 h [3] | Papp B→A at 2 h [4] | IC50 [5] | IC50 [6] | concentration at 0.5 h [7] | concentration at 1 h [8] | concentration at 2 h [9] | concentration at 6 h [10] | concentration at 24 h [11] | concentration at 2 h [12] | concentration at 2 h [13] | concentration at 4 h [14] | concentration at 4 h [15] | Kp at 4 h [16] | pKa [17] | Compound | further results
4.3% | 29.7% | 16.5 ×10⁻⁶ cm/s | 13.6 ×10⁻⁶ cm/s | 7 nM | 3 nM | – | – | – | – | – | – | – | – | – | – | – | COc1cc(-c2cncc3c2COCc2cc(N4CCN(C)CC4)ccc2-3)cc(OC)c1OC | –
9.5% | 37.4% | 4 ×10⁻⁶ cm/s | 2.5 ×10⁻⁶ cm/s | > 10000 nM | 609 nM | – | – | – | – | – | – | – | – | – | – | – | COc1cc(-c2cncc3c2oc2cc(N4CCN(C)CC4)ccc23)cc(OC)c1OC | –
98.6% | 73.2% | 0.8 ×10⁻⁶ cm/s | 4.2 ×10⁻⁶ cm/s | 11 nM | 3 nM | 323 nM | 466 nM | 523 nM | 1260 nM | 336 nM | – | – | – | – | – | – | COc1cc(-c2cncc3c2CN(C)Cc2cc(N4CCNCC4)ccc2-3)cc(OC)c1OC | inhibition [18]: Active; inhibition [19]: Active; inhibition [20]: Active; inhibition [21]: Active; inhibition [22]: Active; inhibition [23]: Active; inhibition [24]: Active
– | – | – | – | – | – | 3020 nM | 4280 nM | 7490 nM | 13400 nM | 1540 nM | 5250 nM | 2320 nM | 2680 nM | 888 nM | 0.3 | 8.6 | COc1cc(-c2cncc(-c3ccc(N4CCNCC4)cc3)c2C)cc(OC)c1OC | inhibition [25]: 100%; inhibition [26]: 100%
